Here are results for 5 molecules from ChEMBL document CHEMBL1137537, “Novel oxotremorine-related heterocyclic derivatives: Synthesis and in vitro pharmacology at the muscarinic receptor subtypes” (Bioorg Med Chem, 2007).

For one assay, the species on record is Oryctolagus cuniculus. The assay is described as follows: Intrinsic activity at muscarinic M1 receptor in electrically stimulated New Zealand rabbit vas deferens relative to McN-A-343. The assay is classed as tissue-based. The gist of the method: (§1)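 Intrinsic activity as ratio of compound's maximal response to that of reference full agonist (McN-A-343 for vas deferens, bethanechol for atrium and ileum), from cumulative concentration–response curves; mean of 6-8 experiments.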

Assay [1] concerns the target T1, Muscarinic acetylcholine receptor M1 (Homo sapiens, UniProt P11229).
T1 sequence (P11229 whole entry): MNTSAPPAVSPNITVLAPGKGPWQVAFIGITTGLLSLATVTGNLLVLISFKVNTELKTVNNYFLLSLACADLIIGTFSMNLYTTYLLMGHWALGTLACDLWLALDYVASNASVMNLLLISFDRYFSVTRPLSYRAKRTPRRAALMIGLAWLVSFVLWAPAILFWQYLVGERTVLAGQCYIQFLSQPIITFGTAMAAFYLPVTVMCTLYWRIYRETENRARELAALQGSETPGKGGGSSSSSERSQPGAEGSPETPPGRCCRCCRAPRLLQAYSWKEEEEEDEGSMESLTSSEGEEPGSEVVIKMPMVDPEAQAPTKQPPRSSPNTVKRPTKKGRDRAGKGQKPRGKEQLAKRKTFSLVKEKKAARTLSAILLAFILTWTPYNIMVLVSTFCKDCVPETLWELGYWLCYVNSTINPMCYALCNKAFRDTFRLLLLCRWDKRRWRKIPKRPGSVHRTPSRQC
The assay is described as follows: biochemical. Type of assay: cell-based, CHO.

The target of assay [2] is T2, Muscarinic acetylcholine receptor M2 (Homo sapiens, UniProt P08172).
T2 sequence (P08172 whole entry): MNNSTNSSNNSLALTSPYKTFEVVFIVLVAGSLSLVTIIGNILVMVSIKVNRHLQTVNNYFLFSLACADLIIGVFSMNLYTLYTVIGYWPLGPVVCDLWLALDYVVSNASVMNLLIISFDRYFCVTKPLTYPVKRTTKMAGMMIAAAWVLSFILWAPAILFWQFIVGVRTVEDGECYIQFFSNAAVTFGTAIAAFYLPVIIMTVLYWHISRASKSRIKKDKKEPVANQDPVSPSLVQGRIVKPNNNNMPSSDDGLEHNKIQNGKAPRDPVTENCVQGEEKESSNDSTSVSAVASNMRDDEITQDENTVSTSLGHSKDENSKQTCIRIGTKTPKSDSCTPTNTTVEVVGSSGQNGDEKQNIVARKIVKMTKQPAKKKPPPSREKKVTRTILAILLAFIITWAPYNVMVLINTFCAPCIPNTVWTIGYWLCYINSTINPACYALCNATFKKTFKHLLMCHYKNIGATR
The assay is described as follows: Displacement of [3H]QNB from human muscarinic M2 receptor expressed in CHO cells. The assay is classed as cell-based. The gist of the method: (§2)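 Membranes (10-50 µg protein) from stable CHO lines expressing human m2-m5, competed against 180 pM [3H]QNB in 50 mM Tris-HCl pH 7.4 with 1% DMSO; 120 min at 25 °C to equilibrium; nonspecific binding with 0.5 µM atropine; GF-C filtration, scintillation counting; IC50 by logistic fit, Ki via Cheng–Prusoff using saturation-derived KD (5–2500 pM [3H]QNB).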

In assay [3] the target is Muscarinic acetylcholine receptor M3 (Homo sapiens, UniProt P20309). The assay is described as follows: Displacement of [3H]QNB from human muscarinic M3 receptor expressed in CHO cells. Type of assay: cell-based.
Assay [4] addresses T3, Muscarinic acetylcholine receptor M4 (Homo sapiens, UniProt P08173).
T3 sequence (P08173 whole entry): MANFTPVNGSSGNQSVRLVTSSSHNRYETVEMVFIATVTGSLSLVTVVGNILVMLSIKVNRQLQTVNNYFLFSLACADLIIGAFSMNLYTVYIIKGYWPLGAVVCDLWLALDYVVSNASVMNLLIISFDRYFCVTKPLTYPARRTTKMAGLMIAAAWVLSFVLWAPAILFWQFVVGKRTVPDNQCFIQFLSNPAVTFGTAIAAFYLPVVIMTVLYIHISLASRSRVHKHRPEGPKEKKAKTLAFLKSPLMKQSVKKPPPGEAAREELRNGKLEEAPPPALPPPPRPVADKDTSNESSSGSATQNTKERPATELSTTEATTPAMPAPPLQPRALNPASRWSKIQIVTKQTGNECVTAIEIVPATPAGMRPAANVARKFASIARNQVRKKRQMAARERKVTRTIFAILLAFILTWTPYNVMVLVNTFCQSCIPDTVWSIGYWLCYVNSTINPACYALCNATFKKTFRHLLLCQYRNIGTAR
The assay is described as follows: Displacement of [3H]QNB from human muscarinic M4 receptor expressed in CHO cells. The assay is classed as cell-based. The gist of the method:
as §2

For assay [5], the target named is T4, Muscarinic acetylcholine receptor M5 (Homo sapiens, UniProt P08912).
T4 sequence (P08912 whole entry): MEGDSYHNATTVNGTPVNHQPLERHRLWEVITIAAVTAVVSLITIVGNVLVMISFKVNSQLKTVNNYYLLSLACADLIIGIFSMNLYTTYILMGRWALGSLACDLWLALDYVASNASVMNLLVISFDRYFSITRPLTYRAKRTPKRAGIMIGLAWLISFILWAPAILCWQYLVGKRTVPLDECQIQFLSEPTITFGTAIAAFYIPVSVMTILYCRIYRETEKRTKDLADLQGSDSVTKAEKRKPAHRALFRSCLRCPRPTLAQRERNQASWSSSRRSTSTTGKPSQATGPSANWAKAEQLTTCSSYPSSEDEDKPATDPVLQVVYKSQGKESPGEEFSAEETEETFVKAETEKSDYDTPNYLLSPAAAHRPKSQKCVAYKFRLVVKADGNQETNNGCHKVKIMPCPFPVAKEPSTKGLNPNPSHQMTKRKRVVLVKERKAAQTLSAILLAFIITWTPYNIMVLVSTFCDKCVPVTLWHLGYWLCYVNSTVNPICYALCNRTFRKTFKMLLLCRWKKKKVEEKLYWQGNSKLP
Put plainly: Displacement of [3H]QNB from human muscarinic M5 receptor expressed in CHO cells. Type of assay: cell-based.

For another assay, the species on record is Cavia porcellus. Put plainly: Intrinsic activity at muscarinic M2 receptor in electrically stimulated guinea-pig left atrium relative to benthanechol. The assay is classed as tissue-based. The following applies: Cardiac atrium. The gist of the method:
as §1

The target of assay [6] is Muscarinic acetylcholine receptor M3 (Cavia porcellus) (UniProt Q8VH26). The assay is described as follows: Intrinsic activity at muscarinic M3 receptor in guinea-pig ileum relative to benthanechol. The assay is classed as tissue-based. The gist of the method: as §1
The nature of assay [7]: Antagonist activity at muscarinic M1 receptor in electrically stimulated New Zealand rabbit vas deferens. Type of assay: functional, Oryctolagus cuniculus. The gist of the method:
(§3)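 Antagonist mode: after 30 min incubation with test compound (10 nM–100 µM), concentration–response curve to full agonist (bethanechol or McN-A-343) repeated; pKB as molar concentration giving twofold EC50 shift, Furchgott's method; mean of 6-8 experiments.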

The nature of assay [8]: Antagonist activity at muscarinic M2 receptor in electrically stimulated guinea-pig left atrium. Type of assay: functional, Cavia porcellus, Cardiac atrium. The gist of the method:
as §3

Assay [9] has as its target Muscarinic acetylcholine receptor M3 (Cavia porcellus) (UniProt Q8VH26). The assay is described as follows: Antagonist activity at muscarinic M3 receptor in guinea-pig ileum. Type of assay: functional, tissue-based. In outline:
as §3

Assay [10] in a line: Agonist activity at muscarinic M1 receptor in electrically stimulated New Zealand rabbit vas deferens. The assay is classed as functional, tissue-based. The conditions noted are these: Oryctolagus cuniculus.
Assay [11] is described as follows: Agonist activity at muscarinic M2 receptor in electrically stimulated guinea-pig left atrium. The assay is classed as functional, tissue-based. The following applies: Cavia porcellus, Cardiac atrium.
For assay [12], the target named is T5, Muscarinic acetylcholine receptor M3 (Cavia porcellus, UniProt Q8VH26). Put plainly: Agonist activity at muscarinic M3 receptor in guinea-pig ileum. The assay is classed as functional, tissue-based. The gist of the method: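 Guinea-pig ileal segments 2–3 cm, 1.0 g tension, 37 °C Krebs-Henseleit with carbogen, 45 min equilibration; isometric contractions to cumulative agonist concentrations; pEC50 by least-squares linear regression; mean of 6-8 experiments.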

Assay [13] is described as follows: Binding affinity to muscarinic M2 receptor in electrically stimulated guinea-pig left atrium. The assay is classed as tissue-based, Cavia porcellus, Cardiac atrium. The gist of the method: (§4)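 Apparent affinity pKD: for full agonists by receptor inactivation with phenoxybenzamine (1-10 µM, 20-30 min); for partial agonists by McKay's method comparing curves with reference full agonist; mean of 6-8 experiments.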

The target in assay [14] is T5, Muscarinic acetylcholine receptor M3. The assay is described as follows: Binding affinity to muscarinic M3 receptor in guinea-pig ileum. Type of assay: tissue-based. In outline:
as §4

The nature of assay [15]: Binding affinity to muscarinic M1 receptor in electrically stimulated New Zealand rabbit vas deferens. Type of assay: tissue-based, Oryctolagus cuniculus. In outline:
as §4

Chain of Muscarinic acetylcholine receptor M3 (Cavia porcellus) (Q8VH26 1-587): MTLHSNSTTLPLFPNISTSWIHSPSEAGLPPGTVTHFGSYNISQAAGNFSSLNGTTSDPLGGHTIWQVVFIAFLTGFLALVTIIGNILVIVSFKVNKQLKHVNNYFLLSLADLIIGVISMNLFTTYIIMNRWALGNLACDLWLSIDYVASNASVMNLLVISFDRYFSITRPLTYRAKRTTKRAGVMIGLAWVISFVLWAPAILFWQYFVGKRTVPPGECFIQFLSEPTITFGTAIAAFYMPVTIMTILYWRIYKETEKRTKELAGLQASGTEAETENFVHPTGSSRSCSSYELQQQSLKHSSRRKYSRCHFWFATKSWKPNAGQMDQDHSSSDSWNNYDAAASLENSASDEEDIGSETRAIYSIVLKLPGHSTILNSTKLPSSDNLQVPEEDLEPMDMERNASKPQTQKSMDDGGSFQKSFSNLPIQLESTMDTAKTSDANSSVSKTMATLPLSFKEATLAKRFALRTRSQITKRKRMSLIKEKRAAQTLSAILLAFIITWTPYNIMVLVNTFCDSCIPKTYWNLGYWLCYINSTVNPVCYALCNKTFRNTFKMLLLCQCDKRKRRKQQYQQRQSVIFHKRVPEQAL
T5 sequence (Q8VH26 whole entry): as the sequence (Q8VH26 1-587) above
Chain of Muscarinic acetylcholine receptor M3 (Homo sapiens, UniProt P20309) (P20309 whole entry): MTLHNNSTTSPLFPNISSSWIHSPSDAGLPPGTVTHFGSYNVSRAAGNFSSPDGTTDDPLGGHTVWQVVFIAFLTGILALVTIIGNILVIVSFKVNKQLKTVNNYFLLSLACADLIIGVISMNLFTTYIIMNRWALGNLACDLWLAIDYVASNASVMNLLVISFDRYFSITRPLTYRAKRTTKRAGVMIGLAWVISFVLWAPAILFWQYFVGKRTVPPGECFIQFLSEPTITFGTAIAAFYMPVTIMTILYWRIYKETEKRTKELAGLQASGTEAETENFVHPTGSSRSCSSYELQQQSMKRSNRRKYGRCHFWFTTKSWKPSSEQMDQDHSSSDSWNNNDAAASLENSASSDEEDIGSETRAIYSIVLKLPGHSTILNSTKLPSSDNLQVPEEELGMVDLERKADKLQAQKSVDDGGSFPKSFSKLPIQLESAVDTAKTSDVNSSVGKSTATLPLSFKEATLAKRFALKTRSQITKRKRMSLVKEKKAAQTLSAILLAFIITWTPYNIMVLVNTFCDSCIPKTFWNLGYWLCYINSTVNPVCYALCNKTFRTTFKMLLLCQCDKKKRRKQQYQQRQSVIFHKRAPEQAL

On to `C[N+]1(CC#CCOc2cc(-c3ccccc3)on2)CCCC1.[I-]`, for which the Intrinsic activity (in the assay filed under Oryctolagus cuniculus; in the assay filed under Cavia porcellus; in assay [6]) was 0 each time. For the same molecule, the Ki in [1] was 3.38 µM; in assay [2], greater than 10 µM; in assay [3], 1.45 µM; in assay [4], 5.99 µM; in assay [5], 1.84 µM. For the same molecule, the pKb was 6.88 in assay [7], 5.95 in assay [8] and 5.53 in assay [9].

`O=C(O)C(=O)O.O=C1CCON1CC#CCN1CCCCC1`: the Intrinsic activity was 0 in the assay filed under Oryctolagus cuniculus, 0.2 in the assay listed under Cavia porcellus and 0 in [6]. The Ki in assay [1] was determined as 0.819 µM; in [2], 0.04 µM; in [3], 0.537 µM; in assay [4] it was 0.792 µM; in assay [5], 0.544 µM. The figures for the pKb in [7], in [8] and in [9] were 6.45, 5.94 and 5.55, respectively.

Take `C(#CCN1CCCC1)COc1cc(-c2ccccc2)on1`: the Intrinsic activity in the assay filed under Oryctolagus cuniculus came to 1; in the assay filed under Cavia porcellus, 0.6; in [6] it was 0. The Ki was 6.14 µM in assay [1]; greater than 10 µM in assay [2]; 4.01 µM in assay [3]; 5.48 µM in [4]; 6.88 µM in assay [5]. In addition, the results for the EC50 in assay [10] and in assay [11] were 44.7 µM and 21.9 µM, respectively. This molecule had a negative logarithm of the Kb (pKb) in [9] of 4.94.

Regarding `C[N+]1(CC#CCOC2=NOCC2)CCCCC1.[I-]`, the Intrinsic activity in the assay filed under Oryctolagus cuniculus was 0.4; in the assay filed under Cavia porcellus it was 1; in assay [6], 1. In addition, the Ki turned out to be 7.37 µM in assay [1]; 0.219 µM in assay [2]; 4.74 µM in [3]; 1.68 µM in assay [4]; 4.12 µM in assay [5]. The EC50 in assay [10] was 0.794 µM; in assay [11], 0.0457 µM; in assay [12] it was 0.269 µM. Besides, the pKd is on record as 6.74 in assay [13] and 6.51 in assay [15]. For the same molecule, binding in assay [14] was characterised by a dissociation constant (Kd) of 0.295 µM.

As for `Cc1cc(OCC#CCN2CCCC2)no1.O=C(O)/C=C/C(=O)O`, the Intrinsic activity in the assay filed under Oryctolagus cuniculus worked out at 0; in the assay listed under Cavia porcellus, 0; in assay [6], 0.4. In addition, the Ki in [2] and in assay [5] was greater than 10 µM throughout. In [12], the midpoint of the response, the EC50, lay at 15.1 µM. Further, the pKb in assay [7] was 5.66; in assay [8], 4.81. The molecule also gave a Kd in assay [14] of 15.5 µM.
